# Measured values reported in ChEMBL document CHEMBL3425497, “Discovery of (R)-1-(3-((2-chloro-4-(((2-hydroxy-2-(8-hydroxy-2-oxo-1,2-dihydroquinolin-5-yl)ethyl)amino)methyl)-5-methoxyphenyl)amino)-3-oxopropyl)piperidin-4-yl [1,1'-biphenyl]-2-ylcarbamate (TD-5959, GSK961081, batefenterol): first-in-class dual pharmacology multivalent muscarinic antagonist and …” (J Med Chem, 2015).
# Experiments:
# [1] = test system: Salmonella typhimurium; experiment: Genotoxicity in Salmonella typhimurium at 5000 ug/plate by AMES test in absence of metabolic activation; type: toxicity, organism-based; details: salmonella enterica subsp. enterica serovar typhimurium
# Method in brief: (§1)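 Exploratory (non-GLP) Ames assay, tested at up to 5000 μg/plate with and without a metabolic activation system.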
# [2] = test system: Cavia porcellus; experiment: Bronchoprotection in male Duncan Hartley guinea pig bronchoconstriction einthoven model assessed as inhibition of methacholine-induced bronchoconstriction at 100 microg/ml, inhalation after 24 hrs by in vivo muscarinic acetylcholine receptor antagonist activity assay; type: functional; set-up: scale not given: the % may be the effect or the level left
# Method in brief: (§2)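 Einthoven bronchoprotection in guinea pigs, read as % bronchoprotection 24 h after inhaled dosing. The TFA salt was used in the initial experiments. For one compound, the edisylate salt was compared with the TFA form. Group sizes were n = 3–8.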
# [3] = target: T1, CYP1A2 (Homo sapiens, UniProt P05177); experiment: Inhibition of CYP1A2 (unknown origin) at 600 nM; type: ADME
# T1 sequence (P05177 whole entry): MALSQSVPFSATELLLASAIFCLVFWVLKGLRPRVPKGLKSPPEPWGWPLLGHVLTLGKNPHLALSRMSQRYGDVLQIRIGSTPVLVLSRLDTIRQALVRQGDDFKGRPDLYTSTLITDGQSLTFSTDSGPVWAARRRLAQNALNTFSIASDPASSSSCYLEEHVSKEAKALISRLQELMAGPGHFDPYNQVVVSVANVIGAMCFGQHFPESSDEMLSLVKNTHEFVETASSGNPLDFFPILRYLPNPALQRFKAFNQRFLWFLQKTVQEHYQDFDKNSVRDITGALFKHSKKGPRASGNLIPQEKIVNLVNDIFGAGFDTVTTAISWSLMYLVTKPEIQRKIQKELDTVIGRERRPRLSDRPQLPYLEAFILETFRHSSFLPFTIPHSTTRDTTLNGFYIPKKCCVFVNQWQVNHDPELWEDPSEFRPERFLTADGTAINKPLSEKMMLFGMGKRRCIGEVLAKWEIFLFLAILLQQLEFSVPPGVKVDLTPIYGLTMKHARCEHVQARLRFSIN
# [4] = Half life in male Sprague-Dawley rat at 0.25 mg/kg, iv; type: ADME, organism-based; set-up: dose 0.25 mg/kg, route intravenous; details: in vivo
# [5] = test system: Cavia porcellus; experiment: Bronchoprotection in male Duncan Hartley guinea pig bronchoconstriction einthoven model assessed as inhibition of methacholine-induced bronchoconstriction at 100 microg/ml, inhalation after 24 hrs by in vivo beta2 adrenergic receptor agonist activity assay; type: functional; set-up: scale not given: the % may be the effect or the level left; method in brief: as §2
# [6] = Apparent permeability across apical to basolateral side in human Caco2 cells using [14C]mannitol at 10 to 100 uM after 30 mins by HPLC-UV analysis; type: ADME, cell-based; details: caco-2, 0.5 h
# [7] = Oral bioavailability in male Sprague-Dawley rat at 0.25 mg/kg; type: ADME, organism-based; details: in vivo
# [8] = target: CYP2D6 (Homo sapiens, UniProt P10635); experiment: Inhibition of CYP2D6 (unknown origin) at 600 nM; type: ADME
# CYP2D6, sequence (P10635 whole entry): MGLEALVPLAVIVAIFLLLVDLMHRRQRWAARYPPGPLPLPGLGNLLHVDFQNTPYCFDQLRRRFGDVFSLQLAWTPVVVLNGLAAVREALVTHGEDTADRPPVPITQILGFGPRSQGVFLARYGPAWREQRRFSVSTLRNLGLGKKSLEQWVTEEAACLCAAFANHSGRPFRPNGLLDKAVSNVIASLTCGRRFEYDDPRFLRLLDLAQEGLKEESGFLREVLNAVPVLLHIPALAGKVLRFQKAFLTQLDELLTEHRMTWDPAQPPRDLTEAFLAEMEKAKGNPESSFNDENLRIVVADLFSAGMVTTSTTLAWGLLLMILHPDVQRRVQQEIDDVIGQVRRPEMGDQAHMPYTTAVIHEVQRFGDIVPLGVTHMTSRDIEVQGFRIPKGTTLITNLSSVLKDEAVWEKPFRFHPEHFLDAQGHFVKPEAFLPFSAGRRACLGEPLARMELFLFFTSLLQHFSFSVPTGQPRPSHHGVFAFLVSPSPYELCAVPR
# [9] = target: CYP3A4 (Homo sapiens, UniProt P08684); experiment: Inhibition of CYP3A4 (unknown origin) at 600 nM; type: ADME
# CYP3A4, sequence (P08684 whole entry): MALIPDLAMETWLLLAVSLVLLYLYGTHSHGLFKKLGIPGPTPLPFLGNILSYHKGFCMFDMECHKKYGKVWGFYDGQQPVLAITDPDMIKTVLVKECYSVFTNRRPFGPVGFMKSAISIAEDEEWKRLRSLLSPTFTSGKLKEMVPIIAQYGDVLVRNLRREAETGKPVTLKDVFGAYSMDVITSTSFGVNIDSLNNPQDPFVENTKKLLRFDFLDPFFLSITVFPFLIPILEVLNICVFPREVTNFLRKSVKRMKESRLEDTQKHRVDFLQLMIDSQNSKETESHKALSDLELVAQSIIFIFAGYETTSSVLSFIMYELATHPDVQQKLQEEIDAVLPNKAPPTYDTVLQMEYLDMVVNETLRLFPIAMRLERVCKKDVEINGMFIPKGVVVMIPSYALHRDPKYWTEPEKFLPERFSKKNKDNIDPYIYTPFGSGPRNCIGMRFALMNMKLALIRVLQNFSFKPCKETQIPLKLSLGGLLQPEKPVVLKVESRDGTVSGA
# [10] = target: T2, Muscarinic acetylcholine receptor M3 (Homo sapiens, UniProt P20309); experiment: Displacement of [3H]NMS from human muscarinic M3 receptor expressing CHO-K1 cells incubated for 60 mins or 6 hrs by liquid scintillation counting; type: cell-based
# Target sequence in this assay (P20309 whole entry): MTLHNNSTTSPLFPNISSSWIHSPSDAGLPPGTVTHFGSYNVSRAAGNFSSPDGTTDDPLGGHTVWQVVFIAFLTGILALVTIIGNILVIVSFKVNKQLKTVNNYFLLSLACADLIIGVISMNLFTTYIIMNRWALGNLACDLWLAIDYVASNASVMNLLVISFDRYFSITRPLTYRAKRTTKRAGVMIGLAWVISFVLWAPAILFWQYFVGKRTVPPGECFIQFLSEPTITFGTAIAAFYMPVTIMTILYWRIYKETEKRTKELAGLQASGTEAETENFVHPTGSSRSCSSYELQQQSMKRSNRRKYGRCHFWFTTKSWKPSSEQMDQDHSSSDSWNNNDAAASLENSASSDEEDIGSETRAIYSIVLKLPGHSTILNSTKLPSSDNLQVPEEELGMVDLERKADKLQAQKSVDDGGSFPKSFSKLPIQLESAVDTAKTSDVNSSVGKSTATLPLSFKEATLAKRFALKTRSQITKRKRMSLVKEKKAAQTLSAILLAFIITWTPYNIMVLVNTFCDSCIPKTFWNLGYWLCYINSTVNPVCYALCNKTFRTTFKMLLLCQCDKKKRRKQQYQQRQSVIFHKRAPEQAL
# [11] = test system: Cavia porcellus; experiment: Bronchoprotection in male Duncan Hartley guinea pig bronchoconstriction einthoven model assessed as inhibition of methacholine-induced bronchoconstriction at 100 microg/ml, inhalation after 24 hrs by in vivo muscarinic antagonist and beta2 agonist activity assay; type: functional; set-up: scale not given: the % may be the effect or the level left; method in brief: as §2
# [12] = test system: Cavia porcellus; experiment: Bronchoprotection in male Duncan Hartley guinea pig bronchoconstriction einthoven model assessed as inhibition of methacholine-induced bronchoconstriction at 100 microg/ml, inhalation after 1.5 hrs by in vivo beta2 adrenergic receptor agonist activity assay; type: functional; set-up: scale not given: the % may be the effect or the level left
# [13] = test system: Salmonella typhimurium; experiment: Genotoxicity in Salmonella typhimurium at 5000 ug/plate by AMES test in presence of metabolic activation; type: toxicity, organism-based; details: salmonella enterica subsp. enterica serovar typhimurium; method in brief: as §1
# [14] = target: CYP2C9 (Homo sapiens, UniProt P11712); experiment: Inhibition of CYP2C9 (unknown origin) at 600 nM; type: ADME
# CYP2C9, sequence (P11712 whole entry): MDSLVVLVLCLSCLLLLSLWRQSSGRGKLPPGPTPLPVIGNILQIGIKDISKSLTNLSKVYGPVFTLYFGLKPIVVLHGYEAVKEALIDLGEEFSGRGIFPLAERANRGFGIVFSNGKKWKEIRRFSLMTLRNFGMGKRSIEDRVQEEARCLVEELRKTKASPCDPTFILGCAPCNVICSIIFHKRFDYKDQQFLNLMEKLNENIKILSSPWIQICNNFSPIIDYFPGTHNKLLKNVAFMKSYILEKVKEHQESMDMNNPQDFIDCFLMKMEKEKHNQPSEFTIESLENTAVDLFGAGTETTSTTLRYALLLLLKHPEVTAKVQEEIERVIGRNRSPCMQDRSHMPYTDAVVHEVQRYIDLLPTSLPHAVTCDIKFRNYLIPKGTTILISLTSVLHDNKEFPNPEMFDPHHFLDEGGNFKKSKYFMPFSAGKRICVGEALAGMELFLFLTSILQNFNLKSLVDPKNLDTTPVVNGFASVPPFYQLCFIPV
# [15] = species: Cavia porcellus; experiment: Agonist activity at beta2 adrenergic receptor in guinea pig isolated trachea assessed as smooth muscle relaxation
# [16] = target: Voltage-gated inwardly rectifying potassium channel KCNH2 (Homo sapiens, UniProt Q12809); experiment: Inhibition of human ERG channel up to 150 nM
# Voltage-gated inwardly rectifying potassium channel KCNH2, sequence (Q12809 whole entry): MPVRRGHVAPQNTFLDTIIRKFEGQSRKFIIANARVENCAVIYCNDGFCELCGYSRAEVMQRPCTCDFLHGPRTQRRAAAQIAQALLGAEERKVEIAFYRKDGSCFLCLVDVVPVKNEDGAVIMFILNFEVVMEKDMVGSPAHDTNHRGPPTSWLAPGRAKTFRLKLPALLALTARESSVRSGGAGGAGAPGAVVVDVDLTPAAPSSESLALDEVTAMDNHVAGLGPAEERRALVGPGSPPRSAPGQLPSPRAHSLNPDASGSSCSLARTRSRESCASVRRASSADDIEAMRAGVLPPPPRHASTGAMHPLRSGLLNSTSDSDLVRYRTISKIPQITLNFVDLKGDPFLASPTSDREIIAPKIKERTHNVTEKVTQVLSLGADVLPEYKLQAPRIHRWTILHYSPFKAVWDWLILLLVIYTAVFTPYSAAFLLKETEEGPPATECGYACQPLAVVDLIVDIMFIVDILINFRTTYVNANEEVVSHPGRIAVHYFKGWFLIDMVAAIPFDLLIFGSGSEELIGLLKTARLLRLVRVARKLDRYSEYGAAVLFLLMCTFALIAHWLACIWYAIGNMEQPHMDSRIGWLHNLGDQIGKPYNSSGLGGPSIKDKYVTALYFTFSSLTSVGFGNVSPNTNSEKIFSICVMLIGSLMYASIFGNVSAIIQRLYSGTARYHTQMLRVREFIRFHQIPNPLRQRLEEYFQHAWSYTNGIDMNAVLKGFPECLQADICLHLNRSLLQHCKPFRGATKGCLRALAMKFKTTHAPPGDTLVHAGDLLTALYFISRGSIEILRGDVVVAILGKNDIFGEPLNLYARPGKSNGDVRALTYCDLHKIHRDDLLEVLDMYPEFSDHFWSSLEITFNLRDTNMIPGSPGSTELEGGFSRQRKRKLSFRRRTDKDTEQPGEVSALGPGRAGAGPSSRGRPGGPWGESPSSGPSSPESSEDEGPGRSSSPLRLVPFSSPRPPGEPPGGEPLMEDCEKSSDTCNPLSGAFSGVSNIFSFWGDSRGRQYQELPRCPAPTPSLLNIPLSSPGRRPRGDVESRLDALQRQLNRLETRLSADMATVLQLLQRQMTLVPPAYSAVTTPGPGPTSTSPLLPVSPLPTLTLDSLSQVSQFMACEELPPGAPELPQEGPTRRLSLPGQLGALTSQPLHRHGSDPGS
# [17] = species: Cavia porcellus; experiment: Combined muscarinic antagonist and beta2 agonist activity in guinea pig isolated trachea assessed as smooth muscle relaxation
# [18] = test system: Cavia porcellus; experiment: Bronchoprotection in male Duncan Hartley guinea pig bronchoconstriction einthoven model assessed as inhibition of methacholine-induced bronchoconstriction at 100 microg/ml, inhalation after 1.5 hrs by in vivo muscarinic antagonist and beta2 agonist activity assay; type: functional; set-up: scale not given: the % may be the effect or the level left
# [19] = Volume of distribution at steady state in male Sprague-Dawley rat at 0.25 mg/kg, iv; type: ADME, organism-based; set-up: dose 0.25 mg/kg, route intravenous; details: in vivo, read-out: Vdss
# [20] = test system: Liver microsome; experiment: Drug metabolism in human liver microsomes assessed as metabolites; type: ADME
# [21] = target: CYP2C19 (Homo sapiens, UniProt P33261); experiment: Inhibition of CYP2C19 (unknown origin) at 600 nM; type: ADME
# CYP2C19, sequence (P33261 whole entry): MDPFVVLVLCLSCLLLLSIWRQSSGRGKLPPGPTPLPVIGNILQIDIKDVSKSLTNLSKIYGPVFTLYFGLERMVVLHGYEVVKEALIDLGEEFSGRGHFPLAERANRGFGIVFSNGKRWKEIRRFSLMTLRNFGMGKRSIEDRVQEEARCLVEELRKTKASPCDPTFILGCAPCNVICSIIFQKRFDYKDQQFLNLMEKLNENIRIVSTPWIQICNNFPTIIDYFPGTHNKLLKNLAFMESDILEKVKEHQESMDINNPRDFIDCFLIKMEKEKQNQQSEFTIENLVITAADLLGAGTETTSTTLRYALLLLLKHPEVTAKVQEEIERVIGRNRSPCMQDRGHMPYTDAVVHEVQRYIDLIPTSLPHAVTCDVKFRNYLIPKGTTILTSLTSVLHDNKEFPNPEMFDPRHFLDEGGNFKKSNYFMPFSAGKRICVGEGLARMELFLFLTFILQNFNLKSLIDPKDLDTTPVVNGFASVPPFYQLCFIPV
# [22] = species: Cavia porcellus; experiment: Antagonist activity at muscarinic M3 receptor in guinea pig isolated trachea assessed as smooth muscle relaxation
# [23] = target: T2, Muscarinic acetylcholine receptor M3; experiment: Binding affinity to human muscarinic M3 receptor assessed as dissociation half life
# Method in brief: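 Kinetic radioligand dissociation study at the human M3 receptor, reported as dissociation half-life in minutes.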
# Target sequence in this assay (P20309 whole entry, looked up): as the sequence (P20309 whole entry) above
# [24] = Clearance in male Sprague-Dawley rat at 0.25 mg/kg, iv; type: ADME, organism-based; set-up: dose 0.25 mg/kg, route intravenous; details: in vivo
# [25] = test system: Cavia porcellus; experiment: Bronchoprotection in male Duncan Hartley guinea pig bronchoconstriction einthoven model assessed as inhibition of methacholine-induced bronchoconstriction at 100 microg/ml, inhalation after 1.5 hrs by in vivo muscarinic acetylcholine receptor antagonist activity assay; type: functional; set-up: scale not given: the % may be the effect or the level left
# [26] = test system: Rattus norvegicus; experiment: Toxicity in rat assessed as respiratory irritation and systemic exposures up to 333 ug/kg dosed via inhalation during 7-day inhalation study; type: organism-based; details: in vivo, 0.333 mg/kg
# [27] = species: Cavia porcellus; experiment: Antisialagogue activity in guinea pig assessed as inhibition of pilocarpine-induced sialagogue response at 100 ug/ml, inhalation after 1.5 hrs; type: functional
# Method in brief: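 Guinea pigs were pretreated with test compound by inhalation. At 1.5 h post-dose they were challenged with pilocarpine. The sialagogue (salivation) response was recorded as % inhibition.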
# [28] = Half life in human liver microsomes at 3 uM after 30 mins by HPLC-UV analysis; type: ADME
structure (smiles),measurement,setting,value
COc1cc(NC(=O)CCN2CCC(OC(=O)Nc3ccccc3-c3ccccc3)CC2)c(Cl)cc1CNC[C@H](O)c1ccc(O)c2[nH]c(=O)ccc12 [BATEFENTEROL],Activity,[1],Non-toxic
same,Activity,[2],48%
same,inhibition at 0.6 µM,[3],25%
same,half-life,[4],10.8 min
same,Activity,[5],47%
same,Papp,[6],< 0.4 ×10⁻⁶ cm/s
same,bioavailability,[7],< 0.45%
same,inhibition at 0.6 µM,[8],< 20%
same,inhibition at 0.6 µM,[9],< 20%
same,Ki,[10],2 nM
same,Activity,[11],77%
same,Activity,[12],73%
same,Activity,[13],Non-toxic
same,inhibition at 0.6 µM,[14],< 20%
same,EC50,[15],25 nM
same,inhibition (INH),[16],Not Active
same,EC50,[17],10 nM
same,Activity,[18],92%
same,Vd,[19],0.32 L/kg
same,Drug metabolism,[20],metabolite_notdetected
same,inhibition at 0.6 µM,[21],< 20%
same,EC50,[22],50 nM
same,T1/2,[23],3 min
same,clearance,[24],75.3 mL/min/kg
same,Activity,[25],75%
same,Activity,[26],Non-toxic
same,inhibition (INH),[27],4%
same,half-life at 3 µM,[28],11.3 min
